Data set [1] deals with T1, DNA topoisomerase 2-alpha (Homo sapiens, UniProt P11388). Nature of the data set: Poison activity at human topo2alpha assessed as induction of accumulation of topo-2/DNA cleavage complex formation at 200 uM using […] plasmid incubated for 6 mins by SYBR safe DNA stain based cleavage complex formation assay. In a few lines: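 Test compound at 200 μM was incubated with 1 U topoisomerase II and 500 ng […] plasmid for 6 min at 37 °C, with 1% DMSO final; vehicle and no-enzyme lanes served as controls. Products were run on a 1% agarose gel with SYBR Safe stain. The band intensity of linear DNA (form III) was quantified and normalized.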

Data set [2] in a line: Half life in mouse liver microsomes. Format: ADME, Microsome. Background: Microsomes from liver hold many membrane-bound enzymes, among them those of drug oxidation.
Data set [3] in a line: Half life in mouse plasma. Format: ADME, cell-free.
Data set [4] is described as follows: Kinetic solubility in neutral buffer. Format: physicochemical. In a few lines:
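Kinetic solubility measured in aqueous buffer at pH 7.4.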

In data set [5] the target is T1, DNA topoisomerase 2-alpha. Nature of the data set: Inhibition of human topo2alpha by plasmid relaxation assay.
Data set [6] in a line: Plasma concentration in mouse at 10 mg/kg, po after 6 hrs. Format: ADME, organism-based. The method, boiled down:
(§1)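 Mice dosed orally at 10 mg/kg, with n = 3 animals per time point. Plasma concentration was followed over time, with sampling to at least 6 h.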

Data set [7] in a line: Plasma concentration in mouse at 10 mg/kg, po after 1 hr. Type of data set: ADME, organism-based. The method, boiled down:
as §1

Each structure is given as a SMILES string. Active and inactive are the calls of the source.

T1 sequence (P11388 whole entry): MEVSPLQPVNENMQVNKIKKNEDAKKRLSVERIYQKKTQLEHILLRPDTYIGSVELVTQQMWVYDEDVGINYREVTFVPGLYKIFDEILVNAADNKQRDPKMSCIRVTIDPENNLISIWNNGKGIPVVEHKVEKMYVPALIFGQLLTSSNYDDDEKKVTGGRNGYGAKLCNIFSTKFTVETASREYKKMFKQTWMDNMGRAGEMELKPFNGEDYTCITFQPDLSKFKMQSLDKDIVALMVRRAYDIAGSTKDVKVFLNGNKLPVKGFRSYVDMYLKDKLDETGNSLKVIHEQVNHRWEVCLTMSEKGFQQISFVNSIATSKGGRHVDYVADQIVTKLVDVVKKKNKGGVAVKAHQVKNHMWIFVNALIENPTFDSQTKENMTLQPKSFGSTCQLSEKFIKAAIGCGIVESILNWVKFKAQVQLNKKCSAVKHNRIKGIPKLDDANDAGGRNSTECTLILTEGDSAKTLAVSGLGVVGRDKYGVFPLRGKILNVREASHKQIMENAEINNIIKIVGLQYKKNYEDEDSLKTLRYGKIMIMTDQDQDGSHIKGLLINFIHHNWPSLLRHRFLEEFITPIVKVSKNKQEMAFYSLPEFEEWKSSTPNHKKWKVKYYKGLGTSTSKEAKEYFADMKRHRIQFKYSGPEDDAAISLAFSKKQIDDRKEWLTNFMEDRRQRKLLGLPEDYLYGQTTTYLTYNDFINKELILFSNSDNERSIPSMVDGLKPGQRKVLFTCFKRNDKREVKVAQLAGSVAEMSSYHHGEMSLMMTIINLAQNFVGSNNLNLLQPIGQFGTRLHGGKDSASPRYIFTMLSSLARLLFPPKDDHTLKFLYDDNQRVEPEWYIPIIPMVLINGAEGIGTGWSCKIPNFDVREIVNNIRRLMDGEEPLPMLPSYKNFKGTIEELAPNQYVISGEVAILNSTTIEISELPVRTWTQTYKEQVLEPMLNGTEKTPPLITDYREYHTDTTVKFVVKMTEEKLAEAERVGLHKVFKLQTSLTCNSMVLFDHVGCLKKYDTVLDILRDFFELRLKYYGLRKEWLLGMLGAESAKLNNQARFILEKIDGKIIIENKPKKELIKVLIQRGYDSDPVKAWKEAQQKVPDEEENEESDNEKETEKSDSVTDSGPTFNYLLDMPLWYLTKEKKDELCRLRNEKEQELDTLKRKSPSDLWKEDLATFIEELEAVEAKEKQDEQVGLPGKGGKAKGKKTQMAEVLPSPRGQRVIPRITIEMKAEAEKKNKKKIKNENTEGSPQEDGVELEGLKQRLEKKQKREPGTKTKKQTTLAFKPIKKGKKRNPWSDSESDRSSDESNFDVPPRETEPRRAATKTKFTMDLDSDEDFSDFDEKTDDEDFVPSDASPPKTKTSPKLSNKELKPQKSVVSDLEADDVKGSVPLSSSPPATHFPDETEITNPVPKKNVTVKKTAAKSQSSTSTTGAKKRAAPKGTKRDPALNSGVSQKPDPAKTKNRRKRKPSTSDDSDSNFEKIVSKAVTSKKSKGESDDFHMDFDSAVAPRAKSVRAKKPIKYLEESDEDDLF

Regarding `O=C(Nc1cccc(OC(F)F)c1)c1c(O)n(-c2ccccc2)c(=S)n(-c2ccccc2)c1=O`, in data set [1], the outcome was Active. Moreover, the half-life – broadly, the time needed for the level to fall by half in the phase considered – in data set [2] is more than 1 h; in data set [3] it was more than 2 h. Besides, the Kinetic_solubility in data set [4] was found to be 208 µM.
In the case of `O=C1NC(=S)NC(=O)C1C(=O)Nc1ccccc1` [MERBARONE], in data set [5], the 50% inhibitory concentration (IC50) – broadly, the concentration at which inhibition is half-maximal – came to 40 µM.
As for `O=C(Nc1cccc(C(F)F)c1)c1c(O)n(-c2ccccc2)c(=S)n(-c2ccccc2)c1=O`, in data set [1], the outcome was Active. The half-life in data set [2] is more than 1 h; in data set [3], more than 2 h. This molecule also gave a Kinetic_solubility in data set [4] of 238 µM.
Turning to `O=C(Nc1cccc(OC(F)(F)F)c1)c1c(O)n(-c2ccccc2)c(=S)n(-c2ccccc2)c1=O`, in data set [1], the outcome was Active. The concentration at 6 h in data set [6] turned out to be 400 ng/mL. Besides, the half-life in data set [2] is more than 1 h; in data set [3], more than 2 h. The Kinetic_solubility in data set [4] was 224 µM. In data set [7], this molecule gave a concentration at 1 h of 400 ng/mL.
As for `CC(C)Oc1cccc(NC(=O)c2c(O)n(-c3ccccc3)c(=S)n(-c3ccccc3)c2=O)c1`, the half-life is more than 1 h in data set [2] and more than 2 h in data set [3].
As to `CC(F)(F)c1cccc(NC(=O)c2c(O)n(-c3ccccc3)c(=S)n(-c3ccccc3)c2=O)c1`, the values for the half-life in data set [2] and in data set [3] were more than 1 h and more than 2 h, respectively.
For `COc1cccc(CCNC(=O)c2c(O)n(-c3ccccc3)c(=S)n(-c3ccccc3)c2=O)c1`, in that order: more than 1 h and more than 2 h.

Values taken from ChEMBL document CHEMBL4342496, “Design, Synthesis, Dynamic Docking, Biochemical Characterization, and in Vivo Pharmacokinetics Studies of Novel Topoisomerase II Poisons with Promising Antiproliferative Activity” (J Med Chem, 2020).
